Reference: BindingDB's records for doi:10.1021/jm9704199 (Dupont Pharmaceuticals, 1998)

Biological target: Human immunodeficiency virus type 1 protease (Human immunodeficiency virus 1, UniProt Q72874)
Assay: Inhibition of HIV protease, measured by assaying the cleavage of a fluorescent peptide substrate using HPLC
Summary of the method: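 HIV-1 protease activity followed as cleavage of a fluorescent peptide substrate, with products resolved and quantified by HPLC; Ki values reported.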

Ki	Compound
0.031 nM	CCCC(N=O)c1cccc(CN2C(=O)N(Cc3cccc(C(CCC)N=O)c3)[C@H](Cc3ccccc3)[C@H](O)[C@@H](O)[C@H]2Cc2ccccc2)c1 (some centres not stated)
0.031 nM	CCC(N=O)c1cccc(CN2C(=O)N(Cc3cccc(C(CC)N=O)c3)[C@H](Cc3ccccc3)[C@H](O)[C@@H](O)[C@H]2Cc2ccccc2)c1 (stereo partly drawn) [(4R,5S,6S,7R)-4,7-dibenzyl-5,6-dihydroxy-1,3-bis({3-[1-(hydroxyimino)propyl]phenyl}methyl)-1,3-diazepan-2-one]
